Measurements pooled from the literature.
Each line is one published result; the experiments were not run side by side.
Target: Serine/threonine-protein kinase DCLK1 (DCLK1, Homo sapiens, UniProt O15075)
One construct used (O15075 1-740): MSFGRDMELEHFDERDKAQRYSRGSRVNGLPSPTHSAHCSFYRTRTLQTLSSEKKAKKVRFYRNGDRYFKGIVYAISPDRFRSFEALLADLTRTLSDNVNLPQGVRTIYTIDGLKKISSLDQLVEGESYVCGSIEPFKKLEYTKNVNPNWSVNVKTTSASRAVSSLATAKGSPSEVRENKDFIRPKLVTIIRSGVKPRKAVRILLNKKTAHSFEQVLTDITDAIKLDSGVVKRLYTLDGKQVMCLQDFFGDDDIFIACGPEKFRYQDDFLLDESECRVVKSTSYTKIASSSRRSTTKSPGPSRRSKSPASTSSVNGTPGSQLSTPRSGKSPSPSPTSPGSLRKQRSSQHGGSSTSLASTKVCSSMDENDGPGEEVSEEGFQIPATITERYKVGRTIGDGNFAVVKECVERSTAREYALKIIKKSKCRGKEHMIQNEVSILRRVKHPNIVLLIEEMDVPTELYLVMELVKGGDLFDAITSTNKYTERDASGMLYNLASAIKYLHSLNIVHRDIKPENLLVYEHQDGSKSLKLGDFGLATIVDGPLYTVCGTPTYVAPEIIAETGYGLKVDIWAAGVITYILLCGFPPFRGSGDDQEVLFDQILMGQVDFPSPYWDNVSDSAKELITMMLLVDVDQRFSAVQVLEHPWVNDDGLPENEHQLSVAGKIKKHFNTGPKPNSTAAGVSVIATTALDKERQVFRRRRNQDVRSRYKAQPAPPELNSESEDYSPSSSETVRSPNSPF

Compound | assay | conditions | endpoint | result
Cn1c2c(c3ccc(Cl)c(Cl)c31)C(C#N)C1(CCOCC1)NC2=O (centres unmarked) | thermal stability, DSF | 10 µM | ΔTm | 0 °C
Cc1c(NC(=O)c2cc(C(N)=O)nc3cc(F)ccc23)c(C(F)(F)F)nn1Cc1ccc(C(C)(C)C)cc1 | cell-free assay, competition with immobilised ligand | 1 µM | remaining binding | 91%
Cn1c2c(Cl)c(Cl)ccc2c2cc[nH]c(=O)c21 | thermal stability, DSF | 10 µM | ΔTm | -0.1 °C
Cc1sc(C(=O)NC2COC2)cc1-n1cc(NC(=O)Nc2c(F)cccc2Cl)cn1 | enzyme activity, inhibitor | 10 µM | remaining activity | 67.2%
CC(=O)N1CCC(c2ccc(C(=O)NC(=N)N)cc2C(F)(F)F)CC1 | cell-free assay, competition with immobilised ligand | 1 µM | remaining binding | 100%
Nc1ncnc2occ(-c3ccc(NC(=O)Nc4cc(C(F)(F)F)ccc4F)cc3)c12 | cell-free assay, inhibitor | 20 µM | remaining signal | 80%
Cn1c2c(c3ccc(Cl)c(Cl)c31)C(C#N)C1(CCN(C(=O)OC(C)(C)C)CC1)NC2=O (racemic) | thermal stability, DSF | 10 µM | ΔTm | 0 °C
CS(=O)(=O)Nc1cccc(-c2csc(NC(=O)CSc3nc4nccnc4c(=O)n3CCc3ccccc3)n2)c1 | enzyme activity, inhibitor | 10 µM | inhibition | 1%
O=C(Nc1cnn(-c2csc(C(=O)NC3COC3)c2)c1)Nc1ccccc1Cl | enzyme activity, inhibitor | 5 µM | remaining activity | 99.2%
Cc1ccc(C(=O)Nc2ccc(CN3CCN(C)CC3)c(C(F)(F)F)c2)cc1C#Cc1cnc2cccnn12 | enzyme activity, inhibitor | 23.5 nM | remaining activity | 93%
CC(C)(O)[C@H]1CC[C@H](Nc2ccc3ncc(-c4cccc(C(F)(F)F)c4)n3n2)CC1 | enzyme activity, inhibitor | 1 µM | remaining activity | 93.4%
O=C(CSc1nc2nccnc2c(=O)n1CCc1ccccc1)Nc1nccs1 | enzyme activity, inhibitor | 10 µM | inhibition | 14%
Cn1c2c(Cl)c(Cl)ccc2c2cc(N)[nH]c(=O)c21 | thermal stability, DSF | 10 µM | ΔTm | 0.1 °C
Nc1cnc(N2CCc3cc(S(=O)(=O)Nc4c(F)cc(Cl)cc4F)cc(N4CCCC4=O)c32)nc1 | cell-free assay, competition with immobilised ligand | 1 µM | remaining binding | 100%
